Screening results: PubChem BioAssay, Sanford-Burnham Center for Chemical Genomics
Hits are enriched below; roughly 1.8% of the tested compounds scored in any of these assays.
PABP polyA inh: PABP-poly(A) binding inhibition; PABP-poly(A) RNA binding, fluorescence polarization; P11940; calls only at 35 µM; 290,000 tested, 1% active;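 further: calls also rest on retests at 20 µM and on dose response follow-up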
Target sequence (P11940 whole entry, looked up): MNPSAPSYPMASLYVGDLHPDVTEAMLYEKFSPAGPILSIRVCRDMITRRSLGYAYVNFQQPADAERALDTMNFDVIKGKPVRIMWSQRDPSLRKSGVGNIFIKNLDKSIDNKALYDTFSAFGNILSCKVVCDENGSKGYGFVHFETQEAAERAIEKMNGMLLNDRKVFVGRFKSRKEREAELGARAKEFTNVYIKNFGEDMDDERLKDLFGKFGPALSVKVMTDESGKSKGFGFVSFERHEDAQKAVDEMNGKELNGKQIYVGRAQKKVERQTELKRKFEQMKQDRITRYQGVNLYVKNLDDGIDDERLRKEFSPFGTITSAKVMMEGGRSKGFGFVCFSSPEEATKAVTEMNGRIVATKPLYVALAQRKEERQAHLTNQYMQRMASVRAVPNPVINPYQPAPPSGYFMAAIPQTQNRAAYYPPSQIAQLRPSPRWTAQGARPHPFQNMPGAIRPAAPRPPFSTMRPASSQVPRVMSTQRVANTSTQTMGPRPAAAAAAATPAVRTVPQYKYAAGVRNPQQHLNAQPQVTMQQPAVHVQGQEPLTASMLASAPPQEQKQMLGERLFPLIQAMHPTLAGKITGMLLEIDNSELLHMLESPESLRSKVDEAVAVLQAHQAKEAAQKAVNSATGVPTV
MT1-MMP act inh: inhibitors of human MT1-MMP activation. HT1080 RFP-PRO-GFP cells, GFP/RFP ratio fluorescence, overnight; percent of plate control window, DMSO zero. GFP/RFP ratio change, % at 20 µM. 360,000 tested, 0.061% active. P50281;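 active means GFP/RFP ratio change of at least 30% with cell ATP level not reduced by more than half and red fluorescence within 50% of control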
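Assay system: HT1080 RFP-PRO-GFP cells. Benchmarks: DMSO vehicle wells and RFP-L50D-GFP reporter cell wells. Times: overnight cell settling, then overnight compound exposure, 37 °C, 5% CO2. Compound: 20 µM single dose, 1% DMSO. Read-out basis: GFP/RFP fluorescence ratio.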
PABP1 MLLE inh: inhibitors of microRNA-mediated deadenylation, human PABP1 MLLE binding; P11940; GST-MLLE / FITC-PAM2 fluorescence polarization; inhibition, % at 20 µM; 360,000 tested, 0.36% active; in the data active means inhibition above about 35%, passing the limit was not always enough
SKN-1 block: blocks SKN-1 activity in C. elegans; 360,000 tested, 0.49% active; C. elegans VP596 Pgst-4::GFP/RFP ratio, acrylamide-induced, 24 h; inhibition, % at 21.8 µM;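 active means interference check ratio from 0.5 to 1.5 plus GFP to RFP signal ratio inhibition reaching or exceeding a fixed threshold, cut at about 30% in these data, passing the limit was not always enough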
eIF4H inh: inhibitors of RNA binding by human eIF4H; eIF4H fluorescence polarization binding assay; inhibition, % at 35 µM; 290,000 tested, 0.94% active; AID 2012;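 further: calls also rest on retests at 20 µM and on dose response follow-up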
Hits are given with their value; n = inactive; u = inconclusive; x = no result given; + = active, no number. Unless noted, how the calls were made is not given here.

SMILES	PABP polyA inh	MT1-MMP act inh	PABP1 MLLE inh	SKN-1 block	eIF4H inh
COc1ccc(NC(=O)c2cc(C)nc3ccccc23)cc1S(=O)(=O)N1CCOCC1	x	n	n	n	x
O=C(Cc1cccs1)N/N=C/c1ccco1	n	n	n	n	n
Cc1nn(C)c(C)c1S(=O)(=O)N1CCCC(C(=O)NCCc2ccc(Cl)cc2)C1 (stereo unspecified)	n	n	n	n	n
COc1ccc(-c2ccc(C3C(C#N)=C(N)Oc4n[nH]c(C)c43)o2)cc1 (stereo unspecified)	+	n	n	n	u
CN1CCN(C(=O)C[C@H]2CC[C@H]3[C@@H](COC[C@@H](O)CN3Cc3cccc(F)c3)O2)CC1	x	n	x	n	x
CN(C)c1oc(-c2ccccc2[N+](=O)[O-])nc1C#N	n	n	42	n	n
Cc1nc(NC(=O)c2cccs2)ccc1Br	n	n	n	36.2	n
O=C(Cc1nnc(NC(=O)c2ccccc2)s1)N/N=C/c1ccco1	+	n	n	n	n
O=[N+]([O-])c1ccccc1-c1ccc(C(=S)N2CCN(c3ccccc3)CC2)o1	n	n	n	n	n
COc1cc(/C=C2/C(C)=C(C#N)c3nc(N)c(C#N)c(C)c32)ccc1OCC(=O)O	n	x	x	x	n
Cn1c(=O)c2ncn(CC(=O)Nc3ccc4c5c(cccc35)CC4)c2n(C)c1=O	+	n	n	42	47
N#C/C(=C/c1ccc(OCc2ccc(C(=O)O)cc2)cc1)C(=O)Nc1ccccc1	+	n	n	n	n
CCOC(=O)CSC1=C(C#N)C(c2sccc2C)C(C(C)=O)=C(C)N1 (stereo unspecified)	n	n	n	n	n
O=c1c2c3c(sc2nc(NCCOCCO)n1Cc1ccco1)CCCCC3	+	n	n	n	100
COc1cc(Br)cc(/C=N/N(CCO)C2=NS(=O)(=O)c3ccccc32)c1OC	n	n	n	n	n
C/C(=N\NC(=S)NCCc1ccccc1)c1cccc(Br)c1	n	n	39	n	n
Fc1ccccc1-c1nc(-c2ccc(Br)o2)no1	n	n	n	72	n
CCNc1nc(NC(C)C)nc(-c2ccncc2)n1	x	n	n	n	x
CCCCc1c(O)nc(SCC(=O)c2ccccc2)[nH]c1=O	n	n	39	n	n
COc1ccc(NC(=O)c2cc(-c3ccco3)nc3ccccc23)cc1S(=O)(=O)N1CCOCC1	+	n	n	n	n
CCOc1ccc(S(=O)(=O)N2CCN(CN3C(=O)CC4(CCCC4)C3=O)CC2)cc1	x	n	n	n	x
Cc1cccc(C)c1NC(=O)Cn1cnc2c(=O)n(C)c(=O)n(C)c21	n	n	n	n	n
Oc1cccc(/C=N/Nc2cc(N3CCCC3)nc(N3CCCC3)n2)c1	n	n	n	n	29
COCC(=O)N1C[C@H]2CON(C)[C@H]2C[C@H]1c1ccc(N2CCCCC2)cc1	x	n	n	n	x
O=C1/C(=C/c2ccccc2)SC(=S)N1C1CCS(=O)(=O)C1 (stereo unspecified)	n	n	n	n	n
SMILES	PABP polyA inh	MT1-MMP act inh	PABP1 MLLE inh	SKN-1 block	eIF4H inh
Cc1ccc(C(=O)NCC(=O)OCC(=O)N(CC(C)C)c2c(N)n(Cc3ccccc3)c(=O)[nH]c2=O)s1	x	n	n	n	x
COC(=O)c1ccc(COc2ccc(/C=N/Nc3cccc(C(=O)O)c3)cc2)cc1	+	n	n	n	75.3
COc1cccc(NC(=O)CN(C)C(=O)c2ccc(S(=O)(=O)Nc3ccccc3F)cc2)c1	x	n	n	n	x
CC(C)[C@H](NC(=O)c1ccc([N+](=O)[O-])cc1Cl)C(=O)N1CCN(C/C=C/c2ccccc2)CC1	x	n	n	n	x
O=C1/C(=C\c2cccs2)SC(=S)N1C1CCS(=O)(=O)C1 (stereo unspecified)	n	n	n	39.3	n
Cc1[nH]n(-c2ccccc2)c(=O)c1C(c1ccc(C(=O)O)cc1)c1c(C)[nH]n(-c2ccccc2)c1=O	n	n	45.3	n	n
N#CC1=C(N)NC(=S)C(C(N)=O)C1c1ccccc1F (stereo unspecified)	n	n	46	n	n
O=[N+]([O-])c1ccc(OCCCOc2cccc3cccnc23)cc1	n	n	n	n	n
COc1ccc(S(=O)(=O)N2CCN(C(=O)c3cc(C)on3)CC2)cc1	x	n	n	n	x
Cc1cccc(C)c1NC(=O)CN(C)C(=O)c1ccc2c(=O)n3c(nc2c1)CCC3	x	n	n	n	x
COc1ccc(/C=C(\C#N)c2nc3ccc(C)cc3[nH]2)cc1Oc1ccc(C(F)(F)F)cc1[N+](=O)[O-]	n	n	n	n	n
CCc1ccc(C(=O)CSC2=C(C#N)C(c3ccco3)C(C(C)=O)=C(C)N2)cc1 (stereo unspecified)	n	x	x	x	72
Cc1cc(C)n(Cc2ccc(C(=O)NCc3ccco3)o2)n1	n	n	n	36	n
CCN(C(=O)COC(=O)c1cc2ccccc2cc1OC)c1c(N)n(Cc2ccccc2)c(=O)[nH]c1=O	x	n	n	n	x
Oc1ccc(/C=N/Nc2cc(N3CCCC3)nc(N3CCCC3)n2)cc1	u	n	70	n	n
COc1ccc(-c2nnc(-c3ccc(N(C)C)cc3)o2)cc1	n	n	n	n	n
Cc1nc2ccccc2c(=O)n1/N=C/c1ccco1	n	n	n	n	n
Cc1nc(-[n+]2nc(-c3ccncc3)nn2-c2ccccc2)sc1C	x	n	n	n	x
O=C(CSc1nc2ccccc2c(=O)n1CCCO)NCc1ccccc1	n	n	38	n	n
O=C(Nc1ccc2c(c1)OCCO2)C(c1ccccc1)n1c(=O)c(-c2cc3ccccc3[nH]2)nc2ccccc21 (stereo unspecified)	x	n	x	n	x
COc1ccc(/C=N/Nc2cc(C)nc(-n3nc(C)cc3C)n2)cc1	n	n	n	n	n
CN1CCN(C(=O)c2cc3c(c(-c4cccc(-c5cc6ccccc6o5)c4)n2)[C@@H](CCO)N(S(=O)C(C)(C)C)C3)CC1 (stereo partly specified)	x	n	n	n	x
Cc1ccc(N=C2NC(=O)CS2)cc1	n	n	n	n	n
CC(Oc1ccccc1)C(=O)N=C1SC2CS(=O)(=O)CC2N1c1cccc(F)c1 (stereo unspecified)	n	n	n	n	n
NN1C(=O)/C(=C\c2ccco2)SC1=S	+	n	n	n	106
SMILES	PABP polyA inh	MT1-MMP act inh	PABP1 MLLE inh	SKN-1 block	eIF4H inh
CN(Cc1cn(Cc2cccc(Cl)c2)nn1)C1CN(Cc2cn(Cc3cccc(Cl)c3)nn2)S(=O)(=O)C1 (stereo unspecified)	x	n	x	n	x
Cc1ccc(CN2CCC(n3nccc3NC(=O)c3ccccc3C)CC2)o1	n	n	n	36	n
CC1(C)S[C@@H]2[C@H](NC(=O)[C@H](N)c3ccccc3)C(=O)N2[C@H]1C(=O)O	+	n	n	n	n
CCCCn1c(NC(=O)c2ccc(Br)o2)c(S(=O)(=O)c2ccccc2)c2nc3ccccc3nc21	+	n	n	n	55.7
O=C(CSc1ncnc2sc3c(c12)CCC3)N1CCOCC1	n	n	n	n	62.1
CC(=C/c1ccccc1)/C=N/n1c(-c2ccco2)n[nH]c1=S	n	n	n	n	n
CN1C(=O)c2cccc(NCCCCCCN3C(=O)c4ccccc4C3=O)c2C1=O	n	n	n	n	n
C/C(=N\Nc1ccc([N+](=O)[O-])cc1)c1ccc(C#N)cc1	n	n	n	n	n
CC1CCC(C(C)C)C(OCC(O)C[N+]2(C)CCCCC2)C1 (stereo unspecified)	+	n	n	n	n
COc1ccc(NC(=O)CCNC(=O)c2ccccc2Cl)cc1S(=O)(=O)N1CCCCC1	x	n	n	n	x
